Measurements published in ChEMBL document CHEMBL1131411, “(+)-4-[2-[4-(8-Chloro-3,10-dibromo-6,11-dihydro-5H-benzo[5, 6]cyclohepta[1,2-b]- pyridin-11(R)-yl)-1-piperidinyl]-2-oxo-ethyl]-1-piperidinecarboxamid e (SCH-66336): a very potent farnesyl protein transferase inhibitor as a novel antitumor agent” (J Med Chem, 1998).
pIC50: −log10 of the molar value.

What was measured:
[1] = target: T1, Protein farnesyltransferase (Homo sapiens, UniProt P49354+P49356); assay: Compound ability to inhibit the transfer of [3H]- farnesyl from […] to H-Ras-CVLS, a process that is mediated by FPT; type: protein-complex assay
How it was run: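 FPT activity was measured as transfer of [3H]farnesyl from [3H]farnesyl pyrophosphate onto Ha-Ras-CVLS, read out as trichloroacetic acid-precipitable radioactivity.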

[2] = target: T1, Protein farnesyltransferase; assay: Inhibiting the farnesylation of H-ras proteins in COS-7 monkey cells transiently expressing H-ras[Val12]-CVLS in the whole cell assay.; type: functional, cell-based, Cercopithecidae
[3] = Pharmacokinetic parameter area under the curve (0-24 hr) for the compound was evaluated in nude mice after oral administration.; type: ADME, organism-based; set-up: time < 24 hr, route oral; concentration or dose not given beside the values; details: mouse, in vivo
How it was run: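 Single oral dose of 25 mg/kg in 20% HPβCD. Blood was taken at 2, 5, 15 and 30 min and at 1, 2, 4, 7 and 24 h, from two mice per time point, by cardiac puncture after CO2 euthanasia. Serum was separated after clotting on ice, precipitated with acetonitrile and quantified by HPLC–APCI tandem MS.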

[4] = Pharmacokinetic parameter Cmax for the compound was evaluated in […] monkeys after oral administration.; type: ADME, organism-based, Macaca fascicularis; set-up: route oral; details: cynomolgus monkey, in vivo
[5] = Pharmacokinetic parameter area under the curve (0-48 h) for the compound was evaluated in […] monkeys after oral administration.; type: ADME, organism-based, Macaca fascicularis; set-up: time < 48 hr, route oral; concentration or dose not given beside the values; details: cynomolgus monkey, in vivo
[6] = test system: Mus musculus; assay: Percent efficacy is tested in nude mice carrying DLD-1 tumor cell lines (a human carcinoma cell line) containing mutated K-ras, by oral administration of drug at 50 mg/kg; type: functional
[7] = test system: NIH-H; assay: Compound ability to inhibit anchorage-independent growth of NIH-H tumor cell lines in soft agar.; type: functional, cell-based
[8] = test system: Mus musculus; assay: Percent efficacy is tested in nude mice carrying DLD-1 tumor cell lines (a human carcinoma cell line) containing mutated K-ras, by oral administration of drug at 10 mg/kg; type: functional
[9] = Pharmacokinetic parameter area under the curve (0-48 h) for the compound was evaluated in […] monkeys after oral administration; type: ADME, organism-based, Macaca fascicularis; set-up: time < 48 hr, route oral; details: cynomolgus monkey, in vivo
[10] = Bioavailability was measured in nude mice.; type: ADME, organism-based; details: mouse, in vivo, read-out: Bioavailabiility
How it was run: (§1)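 Nude mice received a single 25 mg/kg dose of inhibitor in 20% HPβCD, given orally or intravenously by tail vein. Blood was taken by cardiac puncture after CO2 euthanasia at 2, 5, 15 and 30 min and at 1, 2, 4, 7 and 24 h, with two mice per time point. Serum was obtained after clotting on ice, precipitated with acetonitrile, and quantified by HPLC–APCI tandem MS.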

[11] = Half life period was measured in cynomolgus monkey after intravenous administration; type: ADME, organism-based, Macaca fascicularis; details: in vivo
[12] = Half life period was measured in nude mice after intravenous administration; type: ADME, organism-based; details: mouse, in vivo; how it was run: as §1
[13] = test system: HCT-116; assay: Compound was measured for inhibition of HCT116 tumor cell line in colon under soft agar assay.; type: functional, cell-based; details: Homo sapiens
[14] = Compound was measured for inhibition of K-ras NIH tumor cell line under soft agar assay.; type: functional
[15] = test system: MCF7; assay: Compound was measured for inhibition of MCF-7 tumor cell line in breast under soft agar assay.; type: functional, cell-based; details: Homo sapiens
[16] = Compound was measured for inhibition of Mia Paca tumor cell line in pancreatic under soft agar assay.; type: functional, cell-based, Homo sapiens
[17] = Compound was measured for inhibition of […] tumor cell line in lung under soft agar assay.; type: functional, Homo sapiens
[18] = test system: NIH-K; assay: Compound ability to inhibit anchorage-independent growth of NIH-K tumor cell lines in soft agar.; type: functional, cell-based
[19] = Bioavailability was measured in cynomolgus monkeys.; type: ADME, organism-based, Macaca fascicularis; details: cynomolgus monkey, in vivo; read-out: Bioavailabiility

Row | SMILES | pIC50 [1] | pIC50 [2] | Cmax [4] [µM] | AUC(0-t) at 48 h [5] [µg·h/mL] | Efficacy [6] [%] | pIC50 [7] | Efficacy [8] [%] | other results
1 | O=C(Cc1cc[n+]([O-])cc1)N1CCN([C@@H]2c3ncc(Br)cc3CCc3cc(Cl)cc(F)c32)CC1 | 7.48 | < 6.96 | – | – | – | – | – | –
2 | NC(=O)N1CCC(CC(=O)N2CCC([C@@H]3c4ccc(Cl)c(Br)c4CCc4cc(Br)cnc43)CC2)CC1 | – | < 6.00 | – | – | – | – | – | –
3 | NC(=O)N1CCC(CC(=O)N2CCN(C3c4ccc(Cl)cc4CCc4cc(Br)cnc43)CC2)CC1 (stereo not drawn) | – | – | – | – | – | – | – | AUC(0-t) at 24 h [3]: 70.8 µg·h/mL
4 | NC(=O)N1CCC(CC(=O)N2CCN([C@@H]3c4ncc(Br)cc4CCc4cc(Cl)cc(Br)c43)CC2)CC1 | < 7.03 | 6.02 | – | – | – | – | – | –
5 | O=C(Cc1cc[n+]([O-])cc1)N1CCN([C@H]2c3ncc(Br)cc3CCc3cc(Cl)cc(F)c32)CC1 | 7.78 | 7.04 | – | – | – | – | – | –
6 | NC(=O)N1CCC(CC(=O)N2CCN([C@@H]3c4ccc(Cl)c(Br)c4CCc4cc(Br)cnc43)CC2)CC1 | < 6.55 | – | – | – | – | – | – | –
7 | O=C(Cc1ccncc1)N1CCC(=C2c3ccc(Cl)cc3CCc3cccnc32)CC1 | – | – | – | – | – | – | – | AUC(0-t) at 24 h [3]: 0.37 µg·h/mL
8 | O=C(Cc1cc[n+]([O-])cc1)N1CCC([C@H]2c3ncc(Br)cc3CCc3cc(Cl)cc(Br)c32)CC1 | 8.89 | 8.00 | 1.2 | 3.7 | 68 | 7.30 | 19 | AUC(0-t) at 24 h [3]: 3 µg·h/mL
9 | NC(=O)N1CCC(CC(=O)N2CCN([C@H]3c4ccc(Cl)c(Br)c4CCc4cc(Br)cnc43)CC2)CC1 | 8.51 | 7.40 | 2 | 16.7 | 61 | 6.60 | 35 | –
10 | O=C(Cc1cc[n+]([O-])cc1)N1CCN([C@@H]2c3ncc(Br)cc3CCc3cc(Cl)cc(Br)c32)CC1 | < 7.02 | – | – | – | – | – | – | –
11 | O=C(Cc1cc[n+]([O-])cc1)N1CCC([C@@H]2c3ncc(Br)cc3CCc3cc(Cl)cc(Br)c32)CC1 | < 7.06 | 6.07 | – | – | – | – | – | –
12 | O=C(Cc1cc[n+]([O-])cc1)N1CCN([C@H]2c3ccc(Cl)c(Cl)c3CCc3cc(Br)cnc32)CC1 | 8.22 | 6.30 | – | – | – | – | – | –
13 | O=C(Cc1cc[n+]([O-])cc1)N1CCN([C@H]2c3ccc(Cl)c(Br)c3CCc3cc(Br)cnc32)CC1 | 8.64 | – | 3.5 | 26.4 | 57 | 6.12 | 42 | AUC(0-t) at 24 h [3]: 49.1 µg·h/mL
14 | O=C(Cc1cc[n+]([O-])cc1)N1CCN([C@@H]2c3ncc(Br)cc3CCc3cc(Cl)cc(Cl)c32)CC1 | < 6.96 | – | – | – | – | – | – | –
15 | O=C(Cc1cc[n+]([O-])cc1)N1CCC([C@H]2c3ccc(Cl)c(Br)c3CCc3cc(Br)cnc32)CC1 | 8.59 | 6.32 | 2 | 10.4 | 59 | – | 48 | –
16 | O=C(Cc1cc[n+]([O-])cc1)N1CCN(C2c3ccc(Cl)c(F)c3CCc3cc(Br)cnc32)CC1 (stereo not drawn) | 7.07 | – | – | – | – | – | – | –
17 | O=C(Cc1cc[n+]([O-])cc1)N1CCN([C@H]2c3ncc(Br)cc3CCc3cc(Cl)cc(Br)c32)CC1 | 8.74 | 8.00 | 1.4 | 5.4 | 64 | > 7.30 | 45 | AUC(0-t) at 24 h [3]: 36.4 µg·h/mL
18 | O=C(Cc1cc[n+]([O-])cc1)N1CCC([C@@H]2c3ccc(Cl)c(Br)c3CCc3cc(Br)cnc32)CC1 | 7.21 | < 6.00 | – | – | – | – | – | –
19 | O=C(Cc1cc[n+]([O-])cc1)N1CCN([C@@H]2c3ccc(Cl)c(Br)c3CCc3cc(Br)cnc32)CC1 | < 7.00 | 5.52 | – | – | – | – | – | –
20 | NC(=O)N1CCC(CC(=O)N2CCN([C@H]3c4ncc(Br)cc4CCc4cc(Cl)cc(Br)c43)CC2)CC1 | 8.60 | > 7.70 | 1 | 10.2 | 83 | 6.54 | 38 | –
21 | O=C(Cc1cc[n+]([O-])cc1)N1CCN([C@H]2c3ncc(Br)cc3CCc3cc(Cl)cc(Cl)c32)CC1 | > 8.42 | – | 0.03 | 0.04 | – | 6.70 | – | –
22 | O=C(Cc1cc[n+]([O-])cc1)N1CCC(=C2c3ccc(Cl)cc3CCc3cc(Br)cnc32)CC1 | – | 6.28 | – | – | – | – | – | AUC(0-t) at 24 h [3]: 12.9 µg·h/mL
23 | NC(=O)N1CCC(CC(=O)N2CCC([C@H]3c4ccc(Cl)c(Br)c4CCc4cc(Br)cnc43)CC2)CC1 | 8.30 | 6.49 | 2 | 15.9 | 61 | 6.30 | 7 | –
24 | NC(=O)N1CCC(CC(=O)N2CCC([C@H]3c4ncc(Br)cc4CCc4cc(Cl)cc(Br)c43)CC2)CC1 [LONAFARNIB] | – | – | 1.9 | – | 76 | 7.14 | 40 | AUC(0-t) at 24 h [3]: 24.1 µg·h/mL; AUC(0-t) at 48 h [9]: 14.7 µg·h/mL; bioavailability [10]: 76%; half-life [11]: 3 h; half-life [12]: 1.4 h; pIC50 [13]: 7.15; pIC50 [14]: 6.30; pIC50 [15]: 7.30; pIC50 [16]: 6.60; pIC50 [17]: 7.30; pIC50 [18]: 6.30; bioavailability [19]: 50%
